Source: ChEMBL document CHEMBL1153389, “Identification of novel antibacterial peptides by chemoinformatics and machine learning” (2009)

Assays:
Assay type in all cases: functional
Pseudomonas aeruginosa [1] = test: Antimicrobial activity against Pseudomonas aeruginosa H103 after overnight incubation by broth microdilution method
How it was run: (§1)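 Modified broth microdilution. Peptides are serially diluted in 0.01% acetic acid with 0.2% BSA at 10-fold the final concentration, then added to MH medium in polypropylene plates. Bacteria from an overnight culture are added to a final (2-7) × 10^5 CFU/mL. Plates are incubated overnight at 37 °C. MIC is the lowest concentration with no visible growth.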

Pseudomonas aeruginosa [2] = test: Antimicrobial activity against Pseudomonas aeruginosa H1001 expressing luciferase gene assessed as ratio antimicrobial IC50 for drug to Bac2A peptide by luminescence assay
How it was run: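 Peptides are made by SPOT synthesis on cellulose, cleaved, and the spots placed in plate wells. Overnight P. aeruginosa H1001 (fliC::luxCDABE) is diluted 1:500 in 100 mM Tris-HCl pH 7.3 with 20 mM glucose and added to the wells. After 30 min, serial dilutions (8 rows) are made. Luminescence is read at 4 h. IC50 is taken from a sigmoid fit and expressed relative to Bac2A run in the same series.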

Pseudomonas aeruginosa [3] = test: Antimicrobial activity against multidrug-resistant Pseudomonas aeruginosa Brazil 9 isolate after overnight incubation by broth microdilution method
How it was run: (§2)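 Modified broth microdilution in polypropylene 96-well plates with Mueller-Hinton (MH) medium. Bulk-synthesized peptides were serially diluted at 10-fold final strength in 0.01% acetic acid with 0.2% BSA, then added 1:10 to MH. Inoculum came from an overnight culture at a final (2-7) × 10^5 CFU/mL. Plates were incubated overnight at 37 °C. MIC was the lowest concentration with no visible growth.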

Pseudomonas aeruginosa [4] = test: Antimicrobial activity against multidrug-resistant Pseudomonas aeruginosa Brazil 198 isolate after overnight incubation by broth microdilution method; how it was run: as §2
Pseudomonas aeruginosa [5] = test: Antimicrobial activity against multidrug-resistant Pseudomonas aeruginosa Brazil 213 isolate after overnight incubation by broth microdilution method; how it was run: as §2
Pseudomonas aeruginosa [6] = test: Antimicrobial activity against Pseudomonas aeruginosa LES400 after overnight incubation by broth microdilution method; how it was run: as §2
Pseudomonas aeruginosa [7] = test: Antimicrobial activity against Pseudomonas aeruginosa H1030 after overnight incubation by broth microdilution method; how it was run: as §2
Pseudomonas aeruginosa [8] = test: Antimicrobial activity against Pseudomonas aeruginosa H1027 after overnight incubation by broth microdilution method; how it was run: as §1
[9] = system: Stenotrophomonas maltophilia; test: Antimicrobial activity against Pseudomonas maltophilia ATCC 13637 after overnight incubation by broth microdilution method; how it was run: as §1
Enterobacter cloacae = test: Antimicrobial activity against class C chromosomal beta lactamase expressing Enterobacter cloacae 218R after overnight incubation by broth microdilution method; how it was run: as §1
Escherichia coli [10] = test: Antimicrobial activity against extended-spectrum beta-lactamase producing Escherichia coli 63103 after overnight incubation by broth microdilution method; how it was run: as §1
Escherichia coli [11] = test: Antimicrobial activity against extended-spectrum beta-lactamase producing Escherichia coli 64771 after overnight incubation by broth microdilution method; how it was run: as §1
Klebsiella pneumoniae [12] = test: Antimicrobial activity against extended-spectrum beta-lactamase-resistant Klebsiella pneumoniae 61962 after overnight incubation by broth microdilution method; how it was run: as §2
Klebsiella pneumoniae [13] = test: Antimicrobial activity against extended-spectrum beta-lactamase-resistant Klebsiella pneumoniae 63575 after overnight incubation by broth microdilution method; how it was run: as §2
Staphylococcus aureus [14] = test: Antimicrobial activity against Staphylococcus aureus ATCC 25923 after overnight incubation by broth microdilution method; how it was run: as §2
Staphylococcus aureus [15] = test: Antimicrobial activity against methicillin-resistant Staphylococcus aureus C623 after overnight incubation by broth microdilution method; how it was run: as §2
Enterococcus faecalis [16] = test: Antimicrobial activity against Enterococcus faecalis ATCC 29212 after overnight incubation by broth microdilution method; how it was run: as §1
Enterococcus faecalis [17] = test: Antimicrobial activity against vancomycin-resistant Enterococcus faecalis w6190(VanA) isolate after overnight incubation by broth microdilution method; how it was run: as §2
Enterococcus faecalis [18] = test: Antimicrobial activity against vancomycin-resistant Enterococcus faecalis f43559 (VanB) isolate after overnight incubation by broth microdilution method; how it was run: as §2
Enterococcus faecium [19] = test: Antimicrobial activity against vancomycin-resistant Enterococcus faecium mic80(VanA) isolate after overnight incubation by broth microdilution method; how it was run: as §2
Enterococcus faecium [20] = test: Antimicrobial activity against vancomycin-resistant Enterococcus faecium t62764(VanB) isolate after overnight incubation by broth microdilution method; how it was run: as §2

| Substance | MIC (Pseudomonas aeruginosa [1]) [µM] | Ratio IC50 (Pseudomonas aeruginosa [2]) | MIC (Pseudomonas aeruginosa [3]) [µM] | MIC (Pseudomonas aeruginosa [4]) [µM] | MIC (Pseudomonas aeruginosa [6]) [µM] | MIC (Pseudomonas aeruginosa [7]) [µM] | MIC (Pseudomonas aeruginosa [8]) [µM] | MIC [9] [µM] | MIC (Enterobacter cloacae) [µM] | MIC (Escherichia coli [10]) [µM] | MIC (Escherichia coli [11]) [µM] | MIC (Klebsiella pneumoniae [12]) [µM] | MIC (Klebsiella pneumoniae [13]) [µM] | MIC (Staphylococcus aureus [14]) [µM] | MIC (Staphylococcus aureus [15]) [µM] | MIC (Enterococcus faecalis [16]) [µM] | MIC (Enterococcus faecalis [17]) [µM] | MIC (Enterococcus faecalis [18]) [µM] | MIC (Enterococcus faecium [19]) [µM] | MIC (Enterococcus faecium [20]) [µM] | further results |
| --- | --- | --- | --- | --- | --- | --- | --- | --- | --- | --- | --- | --- | --- | --- | --- | --- | --- | --- | --- | --- | --- |
| H-RKRLKWWIY-OH | 25 | 0.18 | 50 | 50 | 50 | 50 | 6.3 | 3.2 | 13 | 6.3 | 6.3 | > 202 | 50 | 6.3 | 6.3 | 50 | > 202 | 202 | 13 | 3.2 | MIC (Pseudomonas aeruginosa [5]): 50 µM |
| H-RLARIVVIRVAR-OH | 48 | – | 192 | 95 | 95 | 95 | 12 | 3 | 24 | 24 | 24 | 192 | 192 | 24 | 24 | 12 | 48 | 48 | 12 | 3 | MIC (Pseudomonas aeruginosa [5]): 192 µM |
| H-AWRFKNIRK-OH | > 223 | 9.2 | – | – | > 223 | > 223 | 111 | > 223 | > 223 | > 223 | 223 | > 223 | > 223 | 223 | > 223 | > 223 | > 223 | > 223 | > 223 | 223 | – |
| H-KRIMKLKMR-OH | > 226 | 6.5 | – | – | > 226 | > 226 | > 226 | > 226 | > 226 | > 226 | > 226 | > 226 | > 226 | > 226 | > 226 | > 226 | > 226 | > 226 | > 226 | > 226 | – |
| H-WRWWKIWKR-OH | 5.9 | 0.14 | 24 | 24 | 12 | 47 | 1.5 | 0.8 | 12 | 5.9 | 5.9 | 94 | 24 | 3 | 3 | 24 | 94 | 94 | 5.9 | 1.5 | MIC (Pseudomonas aeruginosa [5]): 47 µM |
| H-VVLKIVRRF-OH | > 241 | 25 | – | – | > 241 | > 241 | 241 | 60 | 241 | > 241 | 241 | > 241 | > 241 | 241 | 241 | 241 | > 241 | > 241 | 241 | 60 | – |
| H-KWKIFRRWW-OH | 12 | 0.16 | 24 | 24 | 12 | 48 | 3.1 | 1.5 | 6 | 24 | 12 | 194 | 97 | 3.1 | 3.1 | 24 | 97 | 97 | 24 | 6.1 | MIC (Pseudomonas aeruginosa [5]): 48 µM |
| H-AVWKFVKRV-OH | 240 | 8.18 | – | 240 | 240 | > 240 | 120 | 60 | > 240 | 240 | 120 | > 240 | > 240 | 240 | 240 | > 240 | > 240 | > 240 | 120 | 120 | – |
| H-KIWWWWRKR-OH | 5.9 | 0.13 | 47 | 24 | 47 | 12 | 5.9 | 3 | 94 | 12 | 5.9 | 189 | 47 | 5.9 | 5.9 | 24 | 94 | 94 | 5.9 | 1.5 | MIC (Pseudomonas aeruginosa [5]): 47 µM |
| H-WKRWWKKWR-OH | 23 | 0.2 | 46 | 46 | 23 | 46 | 5.8 | 1.4 | 93 | 23 | 2.9 | 186 | 46 | 5.8 | 5.8 | 93 | > 186 | > 186 | 23 | 5.8 | MIC (Pseudomonas aeruginosa [5]): 93 µM |
| H-RWRRWKWWL-OH | 2.9 | 0.08 | 12 | 12 | 5.8 | 12 | 0.3 | 0.7 | 5.8 | 5.7 | 2.9 | 46 | 11 | 2.9 | 2.9 | 23 | 92 | 92 | 5.7 | 1.4 | MIC (Pseudomonas aeruginosa [5]): 23 µM |
| H-RKWIWRWFL-OH | 6.1 | 0.15 | 12 | 3.1 | 6.1 | 3.1 | 1.5 | 1.5 | 3 | 1.5 | 1.5 | 3.1 | 3.1 | 3.1 | 3.1 | 6.1 | 24 | 24 | 3.1 | 3.1 | MIC (Pseudomonas aeruginosa [5]): 6.1 µM |
| H-RRFKFIRWW-OH | 6.1 | 0.24 | 24 | 49 | 12 | 49 | 3.1 | 0.8 | 12 | 12 | 12 | 98 | 49 | 6.1 | 6.1 | 12 | 98 | 49 | 6.1 | 6.1 | MIC (Pseudomonas aeruginosa [5]): 49 µM |
| H-IWWKWRRWV-OH | 6 | 0.29 | 48 | 12 | 12 | 48 | 6 | 1.5 | 6 | 24 | 6 | 96 | 12 | 3 | 3 | 24 | 48 | 48 | 6 | 3 | MIC (Pseudomonas aeruginosa [5]): 48 µM |
| H-AIRRWRIRK-OH | > 217 | 4.62 | – | – | > 217 | > 217 | 217 | 108 | 108 | 108 | 108 | > 217 | > 217 | 54 | 54 | > 217 | > 217 | > 217 | 108 | 14 | – |
| H-IKRWWRWWR-OH | – | 0.23 | – | – | – | – | – | – | – | – | – | – | – | – | – | – | – | – | – | – | – |
| H-RKWRWRWLK-OH | – | 0.31 | – | – | – | – | – | – | – | – | – | – | – | – | – | – | – | – | – | – | – |
